Reindexed ranking data for 13 sequences are collected here from article PMC4394037 (Journal of molecular biology, 2014).

For this assay, the target named is Bcl-xL (Homo sapiens, UniProt Q07817). Type of assay: binding. To be noted: global SORTCERY ranks re-indexed from 1 to 19 for the 19 chosen sequences. A digest of the protocol: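 Incubated with Myc-tagged Bcl-xL in 50 mM Tris, 100 mM NaCl, pH 8.0, 1 mg/ml BSA for 2 h at room temperature. Stained with anti-HA/anti-Myc, then APC/PE secondaries, at 4 °C. Sorted into 12 gates and deep-sequenced (Phred >0.95). Global ranking optimised by Monte Carlo, with bootstrap uncertainty.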
Sequence of Bcl-xL (Q07817 whole entry): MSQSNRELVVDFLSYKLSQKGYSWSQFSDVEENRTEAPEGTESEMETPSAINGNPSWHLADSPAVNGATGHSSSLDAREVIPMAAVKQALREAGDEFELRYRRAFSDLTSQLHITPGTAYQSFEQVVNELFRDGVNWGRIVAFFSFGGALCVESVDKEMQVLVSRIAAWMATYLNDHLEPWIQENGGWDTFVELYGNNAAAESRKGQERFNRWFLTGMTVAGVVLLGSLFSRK
AAQELRRYGDEY: the reindexed ranking stood at 8.

Sequence AGAQLHRFADDY showed a reindexed ranking of 12.

Sequence FGAQLGRVASDF had a reindexed ranking of 14.

For the sequence FGAQLNRIAEDF, the reindexed ranking was 6.

IGAQFGRFADDF came in with a reindexed ranking of 5.

IGAQLRRMADDV displayed a reindexed ranking of 7.

The sequence VAQELRRIGDEV yielded a reindexed ranking of 9.

VAQELRRYGDEY registered a reindexed ranking of 4.

Consider VGAQFHRFANDF, for which the reindexed ranking is recorded as 17.

For VGAQLRRIADDV, the reindexed ranking worked out at 1.

YAQEIGRNGDEF registered a reindexed ranking of 16.

Take YAQELQRYGDET: the reindexed ranking was found to be 13.

Consider YGAQLDRYAQDF, for which the reindexed ranking is given as 10.
